Results reported in ChEMBL document CHEMBL1156107, “Synthesis of new alkylaminooxysterols with potent cell differentiating activities: identification of leads for the treatment of cancer and neurodegenerative diseases” (J Med Chem, 2009).
The source made the active and inactive calls. The calls are words filed in the database; no cut-off is given here.

Assays:
P19 [1] = assay: Cytotoxicity against mouse P19 cells after 3 days by trypan blue exclusion assay; assay type: functional, cell-based
Outline: (§1)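 U937 and P19 cells treated with compound. Cell death scored by trypan blue exclusion, with cells scraped, suspended in 0.25% w/v trypan blue in PBS and counted in a Malassez cell. IC50 is the concentration giving 50% cytotoxicity.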

P19 [2] = assay: Induction of dendrite out growth in IL-4/GMCSF-stimulated mouse P19 cells assessed as dendrite length at 100 nM after 48 hrs by light microscopy; assay type: functional
U-937 [3] = assay: Cytotoxicity against human U937 cells after 3 days by trypan blue exclusion assay; assay type: functional, cell-based; outline: as §1
U-937 [4] = assay: Induction of dendrite out growth in IL-4/GMCSF-stimulated human U937 cells assessed as dendrite length at 100 nM after 48 hrs by light microscopy; assay type: functional
Outline: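 U937 cells at 1.1 × 10⁶ cells/mL were primed with 10 ng/mL PMA for 48 h in RPMI with 10% heat-inactivated serum. Adherent cells were then given 100 ng/mL IL-4 plus 100 ng/mL GM-CSF or 100 nM compound for 48 h. Dendrite length scored by light microscopy, from none to over 100 μm with a contact network.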

A549 = assay: Cytotoxicity against human A549 cells after 72 hrs by trypan blue exclusion assay; assay type: functional, cell-based
Outline: (§2)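 Cells were exposed for 72 h to the test agent at increasing concentrations from 10 nM to 20 μM, at 37 °C in humidified 5% CO2. Cells were scraped and resuspended in 0.25% w/v trypan blue in PBS, and dead cells were counted under a light microscope in a Malassez chamber. IC50 is the concentration giving 50% cytotoxicity. Values are mean ± SE of three independent experiments, each run in duplicate.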

N2a = assay: Cytotoxicity against mouse Neuro2a cells after 72 hrs by trypan blue exclusion assay; assay type: functional, cell-based; outline: as §2
MCF7 [5] = assay: Cytotoxicity against human MCF7 cells after 72 hrs by trypan blue exclusion assay; assay type: functional, cell-based; outline: as §2
B16-F10 = assay: Cytotoxicity against mouse B16F10 cells after 72 hrs by trypan blue exclusion assay; assay type: functional, cell-based; outline: as §2
SH-SY5Y = assay: Cytotoxicity against human SH-SY5Y cells after 72 hrs by trypan blue exclusion assay; assay type: functional, cell-based; outline: as §2
NB-4 = assay: Cytotoxicity against human NB4 cells after 72 hrs by trypan blue exclusion assay; assay type: functional, cell-based; outline: as §2
HCT-8 = assay: Cytotoxicity against human HCT8 cells after 72 hrs by trypan blue exclusion assay; assay type: functional, cell-based; outline: as §2
SW-620 = assay: Cytotoxicity against human SW620 cells after 72 hrs by trypan blue exclusion assay; assay type: functional, cell-based; outline: as §2
U-937 [6] = assay: Cytotoxicity against human U937 cells after 72 hrs by trypan blue exclusion assay; assay type: functional, cell-based; outline: as §2
KG-1 = assay: Cytotoxicity against human KG1 cells after 72 hrs by trypan blue exclusion assay; assay type: functional, cell-based; outline: as §2
SK-MEL-28 = assay: Cytotoxicity against human SK-MEL-28 cells after 72 hrs by trypan blue exclusion assay; assay type: functional, cell-based; outline: as §2
P19 [7] = assay: Cytotoxicity against mouse P19 cells after 72 hrs by trypan blue exclusion assay; assay type: functional, cell-based; outline: as §2
U-87MG ATCC = assay: Cytotoxicity against human U87 cells after 72 hrs by trypan blue exclusion assay; assay type: functional, cell-based; outline: as §2
TS/A = assay: Cytotoxicity against mouse TSA cells after 72 hrs by trypan blue exclusion assay; assay type: functional, cell-based; outline: as §2
SK-N-SH = assay: Cytotoxicity against human SK-N-SH cells after 72 hrs by trypan blue exclusion assay; assay type: functional, cell-based; outline: as §2
MCF7 [8] = assay: Induction of human MCF7 cell differentiation assessed as milk fat accumulation in intracytoplasmic vesicle at 5 uM after 48 hrs by Bligh and Dyer method; assay type: functional, cell-based
Outline: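 MCF-7 cells (5 million) exposed to vehicle or compound for 48 h, washed three times in PBS. Lipids extracted by the Bligh and Dyer method and triglycerides quantified.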

MCF7 [9] = assay: Induction of human MCF7 cell differentiation assessed as lipid accumulation in intracytoplasmic vesicle at 5 uM after 48 hrs by oil red O staining-based light microscopy; assay type: functional
Outline: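 MCF-7 cells on glass coverslips treated with drug, fixed in 3.7% paraformaldehyde for 1 h at room temperature, and stained with oil red O in 60% isopropanol with hematoxylin counterstain. Dye extracted with isopropanol and read at 510 nm, with control subtracted and the value normalized to SYBR green DNA stain.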

MCF7 [10] = assay: Induction of human MCF7 cell differentiation assessed as stimulation of milk fat globulin expression at 5 uM after 48 hrs by immunocytochemistry; assay type: functional, cell-based
U-937 [11] = assay: Cytotoxicity against human U937 cells up to 20 uM after 3 days by trypan blue exclusion assay; assay type: functional, cell-based; outline: as §1
P19 [12] = assay: Cytotoxicity against mouse P19 cells up to 20 uM after 3 days by trypan blue exclusion assay; assay type: functional, cell-based; outline: as §1
[13] = Mus musculus, P19, 72 h, read-out: IC50
[14] = Homo sapiens, U-937, 72 h, read-out: IC50

C[C@]12CC[C@H]3[C@@H](C[C@@H](NCCc4c[nH]cn4)[C@@]4(O)C[C@@H](O)CC[C@]34C)[C@@H]1CC[C@@H]2O
IC50 (P19 [1]; [13]): 7.3 µM
Activity (P19 [2]): inactive
IC50 (U-937 [3]; [14]): 9.8 µM
Activity (U-937 [4]): inactive

NCCCNCCCCNCCCN [SPERMINE]
IC50 (P19 [1]; p19): Not Active
Activity (P19 [2]): inactive
IC50 (U-937 [3]; u-937): Not Active
Activity (U-937 [4]): inactive

CC(C)CCC[C@@H](C)[C@H]1CC[C@H]2C3=C[C@@H](NCCCCN)[C@@]4(O)C[C@@H](O)CC[C@]4(C)[C@H]3CC[C@]12C
IC50 (P19 [1]; [13]): 2.8 µM
Activity (P19 [2]): 50 um
IC50 (U-937 [3]; [14]): 2.6 µM
Activity (U-937 [4]): 5 um

CC(C)CCC[C@@H](C)[C@H]1CC[C@H]2[C@@H]3C[C@@H](NCCCCN)[C@@]4(O)C[C@@H](O)CC[C@]4(C)[C@H]3CC[C@]12C
IC50 (P19 [1]; [13]): 2.6 µM
Activity (P19 [2]): 10 um
IC50 (U-937 [3]; [14]): 2.1 µM
Activity (U-937 [4]): 5 um

NCCc1c[nH]cn1 [HISTAMINE]
IC50 (P19 [1]; p19): Not Active
Activity (P19 [2]): inactive
IC50 (U-937 [3]; u-937): Not Active
Activity (U-937 [4]): inactive

CC(C)CCC[C@@H](C)[C@H]1CC[C@H]2[C@@H]3C[C@@H](NCCCNCCCCNCCCN)[C@@]4(O)C[C@@H](O)CC[C@]4(C)[C@H]3CC[C@]12C
IC50 (P19 [1]; p19): Not Active
Activity (P19 [2]): 10 um
IC50 (U-937 [3]; u-937): Not Active
Activity (U-937 [4]): <5 um

CC(C)CCC[C@@H](C)[C@H]1CC[C@H]2C3=C[C@@H](NCCc4c[nH]cn4)[C@@]4(O)C[C@@H](O)CC[C@]4(C)[C@H]3CC[C@]12C
IC50 (P19 [1]; [13]): 5.3 µM
Activity (P19 [2]): 5 um
IC50 (U-937 [3]; [14]): 7.6 µM
Activity (U-937 [4]): <5 um

CC(C)CCC[C@@H](C)[C@H]1CC[C@H]2[C@@H]3C[C@@H](NCCCNCCCCN)[C@@]4(O)C[C@@H](O)CC[C@]4(C)[C@H]3CC[C@]12C
IC50 (P19 [1]; p19): Not Active
Activity (P19 [2]): 50 um
IC50 (U-937 [3]; u-937): Not Active
Activity (U-937 [4]): <5 um

CC(C)CCC[C@@H](C)[C@H]1CC[C@H]2[C@@H]3C[C@@H](n4cnc(CCN)c4)[C@@]4(O)C[C@@H](O)CC[C@]4(C)[C@H]3CC[C@]12C
IC50 (P19 [1]; [13]): 8.9 µM
Activity (P19 [2]): <5 um
Activity (A549): inactive
Activity (N2a): inactive
Activity (MCF7 [5]): inactive
Activity (B16-F10): inactive
Activity (SH-SY5Y): inactive
Activity (NB-4): inactive
Activity (HCT-8): inactive
Activity (SW-620): inactive
Activity (U-937 [6]): inactive
IC50 (U-937 [3]; [14]): 7.7 µM
Activity (KG-1): inactive
Activity (SK-MEL-28): inactive
Activity (U-937 [4]): <5 um
Activity (P19 [7]): inactive
Activity (U-87MG ATCC): inactive
Activity (TS/A): inactive
Activity (SK-N-SH): inactive

CC/C(=C(\c1ccccc1)c1ccc(OCCN(C)C)cc1)c1ccccc1
Activity (MCF7 [8]): Active
Activity (MCF7 [9]): Active
Activity (MCF7 [10]): Active

CC(C)CCC[C@@H](C)[C@H]1CC[C@H]2C3=C[C@@H](NCCCNCCCCNCCCN)[C@@]4(O)C[C@@H](O)CC[C@]4(C)[C@H]3CC[C@]12C
IC50 (P19 [1]; p19): Not Active
Activity (P19 [2]): 10 um
IC50 (U-937 [3]; u-937): Not Active
Activity (U-937 [4]): <5 um

NCCCCN [PUTRESCINE]
IC50 (P19 [1]; p19): Not Active
Activity (P19 [2]): inactive
IC50 (U-937 [3]; u-937): Not Active
Activity (U-937 [4]): inactive

CC(C)CCC[C@@H](C)[C@H]1CC[C@H]2[C@@H]3C[C@@H](NCCCCNCCCN)[C@@]4(O)C[C@@H](O)CC[C@]4(C)[C@H]3CC[C@]12C
IC50 (P19 [1]; p19): Not Active
Activity (P19 [2]): 50 um
Activity (U-937 [11]): inactive
IC50 (U-937 [3]; u-937): Not Active
Activity (U-937 [4]): <5 um
Activity (P19 [12]): inactive
